What is called IC50 is the point on the concentration scale where inhibition reaches its midpoint. Broadly, the CC50 is the concentration at which the toxic effect on the cells reaches its halfway point. In general, half-life refers to the time needed for the level to fall by half in the phase considered. Read a high half-life as slow loss.

From ChEMBL document CHEMBL2380285, “Quinolin-4(1H)-imines are potent antiplasmodial drugs targeting the liver stage of malaria” (J Med Chem, 2013) come the findings set out here.

Data set [1] concerns Plasmodium falciparum. The data set is described as follows: Inhibition of Plasmodium falciparum Enoyl-ACP reductase using Crotonoyl-CoA as substrate up to 50 uM after 20 mins by fluorescence assay.
Data set [2] relates to Plasmodium falciparum. The data set is described as follows: Inhibition of Plasmodium falciparum thioredoxin reductase using DTNB as substrate up to 50 uM after 1 hr by colorimetric assay.
Data set [3] has as its target T1, Dihydroorotate dehydrogenase (fumarate) (Saccharomyces cerevisiae S288c) (UniProt P28272).
T1 sequence (whole entry): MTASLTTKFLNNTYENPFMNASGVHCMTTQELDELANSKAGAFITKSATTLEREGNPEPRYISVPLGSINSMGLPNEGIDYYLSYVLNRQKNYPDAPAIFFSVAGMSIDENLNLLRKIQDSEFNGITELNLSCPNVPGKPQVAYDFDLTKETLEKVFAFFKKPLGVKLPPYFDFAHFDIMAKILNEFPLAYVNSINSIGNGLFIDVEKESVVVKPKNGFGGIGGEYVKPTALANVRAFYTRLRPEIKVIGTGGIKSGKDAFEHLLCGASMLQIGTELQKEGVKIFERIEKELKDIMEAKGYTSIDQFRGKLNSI
The data set is described as follows: Inhibition of Saccharomyces cerevisiae DHODH expressed in Plasmodium falciparum Dd2 by [3H]-hypoxanthine incorporation assay.

Data set [4] has as its target T1, Dihydroorotate dehydrogenase (fumarate) (Saccharomyces cerevisiae S288c). In words: Inhibition of Saccharomyces cerevisiae DHODH expressed in Plasmodium falciparum Dd2 by [3H]-hypoxanthine incorporation assay in presence of proguanil.
Data set [5] can be described thus: Inhibition of Cytochrome b-c1 complex in Plasmodium falciparum 3D7A mitochondria assessed as antimycin-sensitive decylubiquinol-cytochrome c oxidoreductase level.
Data set [6] can be described thus: Selectivity index, ratio of CC50 for human HepG2 cells to IC50 for liver stage Plasmodium berghei. The class given is functional.
A short description of data set [7]: Cytotoxicity against human HepG2 cells after 48 hrs by Alamar Blue assay. The class given is cell-based. Background: Alamar Blue is a resazurin reagent that responds to reducing activity.
Data set [8] in a line: Inhibition of heme crystallization to hemozoin. Type of data set: functional.
Data set [9] in a line: Binding affinity to hematin (unknown origin) by UV-visible titration analysis.
The test system of data set [10] is Plasmodium berghei. In words: Ratio of primaquine IC50 to compound IC50 for liver stage Plasmodium berghei infected in human HuH7 cells. Type of data set: functional, Huh-7.
In data set [11] the test system is Plasmodium falciparum. The data set is described as follows: Antiplasmodial activity against ring stage Plasmodium falciparum W2 infected in human RBC after 48 hrs by FACS analysis. Conditions: W2, 48 h. Type of data set: functional, organism-based.
Data set [12] has as its system Plasmodium berghei. The data set is described as follows: Antiplasmodial activity against liver stage Plasmodium berghei infected in human HuH7 cells co-expressing GFP-Luccon treated for 1 hr prior to infection followed by 24 hrs after compound washout measured after 48 hrs post-infection by Alamar Blue assay. Type of data set: functional, organism-based. Conditions: Huh-7. In a few lines: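 Huh-7 hepatoma cells infected with P. berghei were exposed to a rising series of inhibitor concentrations, with 10 μM the highest tested. IC50 was read from sigmoidal concentration–response curves.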

A short description of data set [13]: Half life in rat liver microsomes at 1 uM after 24 hrs by LC-MS/MS analysis. On the technique in general: Liver microsomes are a subcellular fraction often used to study metabolism.

The structures appear in SMILES notation. Activity calls are given as the source filed them. Bounds are passed on as bounds.

Turning to `CCn1cc/c(=N\c2ccc(Oc3cccc(OC(F)(F)F)c3)cc2)c2ccc(Cl)cc21`, the inhibition result in data set [1], in [2], in data set [3] and in data set [4] was “inactive” each time. In addition, the IC50 in data set [5] came out at 1200 nM; in data set [8], 15400 nM; in data set [11], 1180 nM; in data set [12], 81 nM. The “Ratio CC50/IC50” value in [6] stood at 63.7. For the same compound, the midpoint of cytotoxicity in [7], the CC50 at 48 h, lay at 5160 nM. The logKA in data set [9] was found to be 5.1. In data set [10], the “Ratio IC50” value was 94.
In data set [12], `O=C(CC1NCCCC1O)Cn1cnc2cc(Br)c(Cl)cc2c1=O` (stereo unspecified) [HALOFUGINONE] showed an IC50 of 17 nM.
`CCn1cc/c(=N\c2ccc(Oc3ccc(Cl)cc3)cc2)c2ccc(Cl)cc21`: the half-life at 24 h, 1 µM in data set [13] (microsomes) was 3.9 h. Also, the “Ratio CC50/IC50” value in [6] is on record as 30.9. Further, in data set [7], it took 2690 nM to reach half-maximal cytotoxicity (CC50 at 48 h). The IC50 is 16200 nM in [8], 1090 nM in [11] and 87 nM in data set [12]. The same compound registered a logKA in [9] of 5.1. Moreover, the “Ratio IC50” value in data set [10] is listed as 94.
Turning to `O=C1C(O)=C([C@H]2CC[C@H](c3ccc(Cl)cc3)CC2)C(=O)c2ccccc21` [ATOVAQUONE], the results for the IC50 in data set [5] and in data set [12] were 0.3 nM and 0.376 nM, respectively.
On to `CCn1cc/c(=N\c2ccc(Oc3ccc(C(F)(F)F)cc3)cc2)c2ccc(Cl)cc21`, for which it took 3200 nM to reach half-maximal cytotoxicity in data set [7] (CC50 at 48 h). Besides, the values for the IC50 in [11] and in data set [12] were 1260 nM and 234 nM, respectively.
In the case of `CCOC(=O)c1cn(C)c2ccc(F)cc2/c1=N/c1ccc(-c2ccccc2)cc1`, the IC50 in data set [11] was 5880 nM; in [12] it was greater than 10000 nM.
On to `CCn1cc/c(=N\c2ccc(-c3ccccc3)cc2)c2ccc(Cl)cc21`, for which the half-life at 24 h, 1 µM in data set [13] (liver microsomes) is 4 h. Moreover, the “Ratio CC50/IC50” value in data set [6] stood at 23.6. In [7], this compound displayed a CC50 at 48 h of 4610 nM. The IC50 in [8] was 18900 nM; in data set [11], 540 nM; in [12], 200 nM. Besides, in data set [9], the logKA worked out at 5.6.
On to `Cn1cc/c(=N\c2ccc(Oc3ccc(C(F)(F)F)cc3)cc2)c2ccc(Cl)cc21`, for which, in data set [13] (liver microsomes), the half-life at 24 h, 1 µM is 4.1 h. Besides, the “Ratio CC50/IC50” value in data set [6] came to 13.4. Moreover, in data set [7], the cytotoxic concentration (CC50) at 48 h was 3080 nM. The logKA in [9] came to 4.9. Further, the figures for the IC50 in data set [11] and in data set [12] were 1080 nM and 229 nM, respectively.
With `CCN(CC)CCCC(C)Nc1ccnc2cc(Cl)ccc12` (stereo unspecified) [CHLOROQUINE], in data set [8], the IC50 turned out to be 6600 nM.
Turning to `CCn1cc/c(=N\c2ccc(Oc3ccc(OC(F)(F)F)cc3)cc2)c2ccc(Cl)cc21`, the “Ratio CC50/IC50” value in [6] worked out at 24.3. The CC50 at 48 h in [7] amounted to 3530 nM. Further, the values for the IC50 in [8], in data set [11] and in data set [12] were 13500 nM, 960 nM and 145 nM, respectively. In data set [9], the logKA is 4.9.
The compound `CCn1cc/c(=N\c2ccc(Oc3cccc(OC(F)(F)F)c3)cc2)c2ccc(C(F)(F)F)cc21` gave a half-life at 24 h, 1 µM in [13] (microsomes) of 8.5 h. In addition, the “Ratio CC50/IC50” value in data set [6] worked out at 24. In [7], this compound had a CC50 at 48 h of 12900 nM. For the same compound, the logKA in data set [9] came to 3.9. For the same compound, the IC50 in data set [11] was 1560 nM; in data set [12], 537 nM.
`CCn1cc/c(=N\c2cccc(CCc3ccc(OC(F)(F)F)cc3)c2)c2ccc(Cl)cc21`: in data set [6], the “Ratio CC50/IC50” value amounted to 17.4. The half-maximal cytotoxic concentration (CC50) at 48 h in data set [7] is 3940 nM. This compound also returned a logKA in data set [9] of 5.2. The IC50 in data set [11] amounted to 3110 nM; in [12], 227 nM.
For `CCOC(=O)c1cn(CC)c2ccc(F)cc2/c1=N/c1ccc(-c2ccccc2)cc1`, the IC50 in data set [11] is 5320 nM; in data set [12], greater than 10000 nM.
With `CCn1cc/c(=N\c2ccc(Cc3ccccc3)cc2)c2ccc(Cl)cc21`, in data set [6], the “Ratio CC50/IC50” value is on record as 4.91. In addition, the CC50 at 48 h in data set [7] was determined as 2890 nM. In [9], this compound returned a logKA of 5. Moreover, the IC50 in data set [11] stood at 1690 nM; in data set [12], 589 nM.
Consider `Cc1nc(C)c(Cl)c(O)c1Cl` [CLOPIDOL], for which the logKA in [9] is 4.7. In addition, it took 1460 nM to reach half-maximal inhibition in data set [12] (IC50).
`CCn1cc/c(=N\c2ccc(-c3ccccc3)cc2)c2ccc(C(F)(F)F)cc21` gave a half-life at 24 h, 1 µM in data set [13] (liver microsomes) of 4.2 h. The inhibition entry in [1], in data set [2], in data set [3] and in data set [4] was “inactive” each time. Moreover, the IC50 in [5] was 28000 nM; in data set [8], 17000 nM; in [11], 590 nM; in data set [12], 575 nM. Besides, the “Ratio CC50/IC50” value in data set [6] turned out to be 12.2. Also, half-maximal cytotoxicity in data set [7] (CC50 at 48 h) was put at 7040 nM. The logKA in [9] is 5.7.
`CCn1cc/c(=N\c2cccc(CCc3ccc(OC(F)(F)F)cc3)c2)c2ccc(C(F)(F)F)cc21`: the “Ratio CC50/IC50” value in data set [6] stood at 25.9. Besides, in [7], the CC50 at 48 h turned out to be 6090 nM. In addition, the logKA in data set [9] amounted to 4.9. In addition, the half-inhibitory concentration (IC50) was 1670 nM in [11] and 235 nM in data set [12].
In the same order, the values of `CCn1cc/c(=N\c2ccc(Oc3ccccc3)cc2)c2ccc(Cl)cc21` are 24.9, 5330 nM, 5.4, 890 nM and 214 nM.
As for `CCn1cc/c(=N\c2cccc(CCc3ccc(Cl)cc3)c2)c(Cl)c1`, inhibition in data set [12] was half-maximal at 407 nM (IC50).
